We go through twelve compounds from PubChem BioAssay.

Structures are written as SMILES. Calls of active or inactive are those of the source.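 Rule for the calls, unless noted: active = fluorescence slope after compound addition differing from the mean of all screened samples at 99.7% confidence, in either direction; inactive = the rest.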

Assay [1] is described as follows: inhibitors of TNFa-induced NFkB p65 translocation, primary screen, imaging, HUVEC, MLSMR starter and 10KST1 sets (AID 438;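 active = inhibition above 20% together with a positive visual image hit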;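 note: compound added about 3h40 before a 20 min TNFalpha stimulation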;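 for inhibition: signal is the nuclear over cytoplasmic p65 intensity ratio per well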). As to conditions: HUVEC TNFa-induced p65 nuclear translocation; cell count: measured here: nuclei count (cytotoxicity indicator), at 2.08 µM; inhibition: at 2 µM, stronger effect = higher value, 0% TNFa-plus-vehicle, 100% no-TNFa wells.
The nature of assay [2]: reduction of polyQ htt aggregates in cells – imaging, exon1htt(103Q)mCFP cells, high-content imaging, primary screen (AID 483;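 active = visual image review flags a hit and inhibition of aggregation exceeds 20%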;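 note: compound exposure lasted 3 days before fixation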;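 for nuclei count: percent of the per-plate median nuclei count of sample wells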). As to conditions: exon1htt(103Q)mCFP cell line, aggregate imaging, at 2 µM; inhibition of aggregation: stronger effect = higher value; nuclei count: measured here: cell count, toxicity.
Assay [3] can be described thus: endothelial E-selectin expression blockers – imaging, HUVEC, immunofluorescence, MLSMR starter and 10KST1 sets, primary screen (AID 487;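 active = visually confirmed hit in the image check and inhibition above 20%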;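 for inhibition: signal is fraction of cell area covered by stained E-selectin grains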;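 for nuclei count: 100% = median nuclei count of all wells on the same plate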). As to conditions: HUVEC TNFalpha-induced E-selectin immunofluorescence imaging, at 2 µM; inhibition: stronger effect = higher value; nuclei count: measured here: cell number, toxicity.
Assay [4] deals with Voltage-gated potassium channel subunit beta-2 (Rattus norvegicus) (UniProt P62483). Put plainly: inhibitors of rat Kvbeta2 reductase activity – biochemical, NADPH fluorescence, primary screen (AID 622;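 active = fluorescence slope higher than the sample average by over 3 SD, cut at about -0.22 in these data, passing the limit was not always enough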;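 note: slope of raw intensity against log time taken from 70 to 1610 s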). As to conditions: recombinant KvBeta, 4-cyanobenzaldehyde reduction, at 10 µM, stronger effect = higher value.
For assay [5] the target is unchanged. The experiment in a line: enhancers of rat Kvbeta2 NADPH turnover – biochemical, NADPH fluorescence, primary screen (AID 623;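 active = NADPH fluorescence slope more negative than the mean of all samples by about 3 SD, 99.7% confidence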;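 note: fluorescence intensity change per second fitted from 20 to 320 s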). The conditions noted are these: Recombinant KvBeta, NADPH fluorescence decrease slope, 10 min; at 10 µM; stronger effect = lower value.
Assay [6] concerns the target Alpha-2C adrenergic receptor (Homo sapiens) (UniProt P18825). Put plainly: compounds altering alpha2C-coupled GIRK flux – cell-based, HEK293 alpha2C/GIRK1/2, thallium flux, primary screen (AID 624).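 Note: slope of fluorescence ratio to pre-addition baseline per second over 15 to 24 s.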 The conditions noted are these: thallium flux BTC fluorescence, at 10 µM, actives lie on both sides.
A short description of assay [7]: inhibitors of larval lipid processing in zebrafish, primary screen, whole organism, PED6 fluorescence, gall bladder and intestine (AID 686;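 active = a full or partial loss of lipid-probe fluorescence in the fish gall bladder, intestine or both, judged by eye; inactive = no fluorescence loss, or compound toxic to the fish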;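 note: larvae 5 to 7 days old with five fish per well; signal comes from phospholipase A2 cleavage of quenched PED6 carried via bile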). The conditions noted are these: Zebrafish larvae PED6 lipid processing, fluorescence scoring; screened at 20 µM (by protocol). Summed up: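 system = live zebrafish larvae aged 5-7 days, whole organism | probe or stimulus = ingested quenched lipid PED6 at 100 nM | doses = 20 µM single dose | timing = overnight exposure | detection = fluorescence microscopy with visual scoring of gall bladder and intestine | read-out = visual per-well fluorescence inhibition score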

Assay [8] can be described thus: blockers of RIG-like receptor reporter activation – cell-based, Sendai virus stimulus, luciferase, 10K MLSCN set, TLR/RLR signaling modifier project, primary screen (AID 602276;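 active = inhibition at or above 50% at 10 µM; inactive = inhibition below 50%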;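 note: firefly luciferase from ISG56 promoter only with Renilla not read in this screen; 0% = Sendai virus plus DMSO and 100% = medium plus DMSO without virus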). The conditions noted are these: HEK293 RL24 IRF3 luciferase reporter, at 10 µM, stronger effect = higher value. A general note: In a reporter assay the amount or activity of a reporter protein is the signal.

The nature of assay [9]: TLR3 IRF3 reporter activation blockers – cell-based, poly I:C stimulus, luciferase, 10K MLSCN set, primary screen (AID 602277;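 active = inhibition of the reporter signal at or above 50%; inactive = inhibition below 50%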). As to conditions: HEK293-TLR3 RL24 IRF3 luciferase reporter, at 10 µM, stronger effect = higher value.

Alpha-2C adrenergic receptor (Homo sapiens), sequence (P18825 whole entry, looked up): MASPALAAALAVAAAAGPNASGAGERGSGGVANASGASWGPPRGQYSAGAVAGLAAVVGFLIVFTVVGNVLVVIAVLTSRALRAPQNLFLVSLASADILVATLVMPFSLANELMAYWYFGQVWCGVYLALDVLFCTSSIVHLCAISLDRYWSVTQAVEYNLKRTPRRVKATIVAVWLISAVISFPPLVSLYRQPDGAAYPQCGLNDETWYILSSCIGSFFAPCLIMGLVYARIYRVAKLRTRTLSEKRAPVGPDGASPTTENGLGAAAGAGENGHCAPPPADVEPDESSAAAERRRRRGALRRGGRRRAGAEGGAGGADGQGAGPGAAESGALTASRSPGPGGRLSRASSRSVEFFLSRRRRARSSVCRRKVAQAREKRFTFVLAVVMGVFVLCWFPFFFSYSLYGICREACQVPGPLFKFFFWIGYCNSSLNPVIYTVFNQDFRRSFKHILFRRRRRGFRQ
Voltage-gated potassium channel subunit beta-2 (Rattus norvegicus), sequence (P62483 whole entry, looked up): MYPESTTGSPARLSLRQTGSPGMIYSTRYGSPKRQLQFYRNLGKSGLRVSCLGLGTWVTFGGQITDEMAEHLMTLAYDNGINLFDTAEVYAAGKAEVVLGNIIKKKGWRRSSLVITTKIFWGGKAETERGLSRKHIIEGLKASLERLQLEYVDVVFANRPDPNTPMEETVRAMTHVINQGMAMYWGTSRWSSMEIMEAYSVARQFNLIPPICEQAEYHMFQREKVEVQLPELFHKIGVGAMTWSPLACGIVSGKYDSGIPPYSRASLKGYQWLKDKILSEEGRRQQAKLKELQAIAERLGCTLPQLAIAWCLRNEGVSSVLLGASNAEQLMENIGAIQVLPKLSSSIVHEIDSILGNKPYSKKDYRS

Broadly, the inhibition is the relative decrease from the control value, in per cent. Consider `CCc1nnc(NC(=O)CSc2nnc3ncccn23)s1`, for which the cell count in [1] worked out at 341. Besides, the inhibition in assay [1] was -5.8% (inactive); in assay [3], -34.8% (inactive); in assay [8], 18.7% (inactive); in assay [9] it was 25.6% (inactive). For the same compound, the inhibition of aggregation in assay [2] was -25.9% (inactive). Further, the values for the nuclei count in assay [2] and in [3] were 132% and 102%, respectively. Also, the fluorescence slope in assay [4] was -0.437 (inactive). The NADPH fluorescence slope in assay [5] is -9.3e-05 (inactive). In [6], the slope was 0.00648 (inactive). For the same compound, the outcome in assay [7] was inactive.
Consider `C1CCN=C(Nc2nc3c(s2)CCCC3)CC1`, for which the cell count in assay [1] was found to be 432. Besides, the inhibition is 7.3% (inactive) in [1], 8.7% (inactive) in assay [3], -23.9% (inactive) in assay [8] and -50% (inactive) in [9]. Besides, the inhibition of aggregation in assay [2] was -10.9% (inactive). Further, the nuclei count came out at 118% in assay [2] and 110% in assay [3]. Also, the fluorescence slope in assay [4] was -0.413 (inactive). In assay [5], the NADPH fluorescence slope is -3.8e-05 (inactive). The slope in [6] is 0.00517 (inactive). Further, the outcome in assay [7] was inactive.
For the compound `COc1ccc(N=C2C(=O)Nc3ccccc32)cc1`, the cell count in [1] was 617. The inhibition in assay [1] is 2.4% (inactive); in assay [3] it was -96.7% (inactive); in assay [8], 13% (inactive); in assay [9], 28.1% (inactive). Also, the inhibition of aggregation in assay [2] was -5% (inactive). In addition, the nuclei count amounted to 100% in assay [2] and 138% in assay [3]. The fluorescence slope in [4] was -0.374 (inactive). Besides, in assay [5], the NADPH fluorescence slope was -1.5e-06 (inactive). For the same compound, the slope in assay [6] is 0.00431 (inactive). In addition, the result in assay [7] was inactive.
In the case of `COc1cc(C(=O)N(C)c2nnc(-c3cccnc3)s2)cc(OC)c1OC`, the cell count in assay [1] worked out at 646. For the same compound, the inhibition in assay [1] is -5.5% (inactive); in assay [3], 3.6% (inactive); in assay [8], -9.5% (inactive); in assay [9], -1.29% (inactive). The inhibition of aggregation in assay [2] was 0.4% (inactive). The values for the nuclei count in [2] and in assay [3] were 99.2% and 103%, respectively. Besides, the fluorescence slope in assay [4] was -0.5 (inactive). In [5], the NADPH fluorescence slope is 1.3e-05 (inactive). For the same compound, the slope in assay [6] is 0.00473 (inactive). For the same compound, the outcome in assay [7] was inactive.
With `O=C(Nc1cc(C(=O)N2CCCC2)ccc1N1CCCC1)c1ccccc1F`, the cell count in assay [1] worked out at 612. The inhibition in assay [1] was 2% (inactive); in assay [3], -93% (inactive); in assay [8] it was -1.26% (inactive); in assay [9], -54% (inactive). The inhibition of aggregation in assay [2] is -12.8% (inactive). Also, the nuclei count was found to be 107% in assay [2] and 95.8% in [3]. Moreover, the fluorescence slope in [4] is -0.343 (inactive). Also, the NADPH fluorescence slope in [5] was -7.2e-05 (inactive). Further, in assay [6], the slope was 0.00481 (inactive). In addition, the outcome in assay [7] was inactive.
On to `FC(F)(F)c1ccc(Sc2nnc(-c3cccs3)n2CC2CCCO2)nc1` (centres undefined), for which the cell count in [1] was determined as 357. For the same compound, the inhibition in assay [1] is -21.4% (inactive); in assay [3] it was -85.5% (inactive); in assay [8], 13.6% (inactive); in assay [9] it was 6.99% (inactive). Further, the inhibition of aggregation in [2] was -3% (inactive). The values for the nuclei count in assay [2] and in assay [3] were 83.2% and 104%, respectively. In addition, the fluorescence slope in assay [4] was -0.424 (inactive). Moreover, the NADPH fluorescence slope in assay [5] is -7.7e-06 (inactive). For the same compound, the slope in assay [6] was 0.00449 (inactive). Moreover, in assay [7], the outcome was inactive.
`CC(=O)Nc1ccccc1OCC(=O)c1cc(C)n(Cc2cccs2)c1C`: the cell count in assay [1] was found to be 425. Also, the inhibition in [1] was -2% (inactive); in [3], -54.1% (inactive); in assay [8] it was 49.5% (inactive); in [9] it was -26.5% (inactive). Besides, in assay [2], the inhibition of aggregation was -13.7% (inactive). In addition, the nuclei count is 45.4% in [2] and 107% in assay [3]. Besides, in [4], the fluorescence slope is -0.475 (inactive). Further, the NADPH fluorescence slope in assay [5] was -4.2e-05 (inactive). The slope in assay [6] is 0.00662 (inactive). In addition, in assay [7], the outcome was “inactive; toxic”.
Regarding `COc1ccccc1-n1nnnc1SCc1cc2c(cc1Br)OCO2`, the cell count in assay [1] is 319. Further, the inhibition in assay [1] was -4.5% (inactive); in assay [3], -168% (inactive); in [8] it was 19.6% (inactive); in assay [9], 22.9% (inactive). Further, the inhibition of aggregation in assay [2] is -1.1% (inactive). Besides, the figures for the nuclei count in [2] and in assay [3] were 90.3% and 130%, respectively. For the same compound, in [4], the fluorescence slope was -0.437 (inactive). In addition, in [5], the NADPH fluorescence slope is -4.6e-05 (inactive). Also, in assay [6], the slope was 0.00645 (inactive). For the same compound, the result in assay [7] was inactive.
Regarding `O=C(CSc1ncn[nH]1)NC1CC2CCC1C2` (centres undefined), the cell count in assay [1] came out at 264. The inhibition was -16.8% (inactive) in assay [1], 56.4% (inactive) in assay [3], 2.17% (inactive) in assay [8] and 7.86% (inactive) in [9]. In addition, the inhibition of aggregation in assay [2] is 17% (inactive). For the same compound, the nuclei count was determined as 80.8% in [2] and 53% in assay [3]. The fluorescence slope in [4] was -0.448 (inactive). In assay [5], the NADPH fluorescence slope was -3.5e-05 (inactive). For the same compound, the slope in [6] was 0.00492 (inactive). For the same compound, the result in [7] was inactive.
In the case of `CCOC(=O)c1ccccc1NC1CC(=O)N(c2ccccc2C)C1=O` (centres undefined), in assay [1], the cell count came to 242. The inhibition in assay [1] is 6.7% (inactive); in assay [3], 8.6% (inactive); in [8] it was -4.41% (inactive); in [9] it was -8.61% (inactive). In assay [2], the inhibition of aggregation is 12.6% (inactive). The nuclei count was 97.9% in [2] and 94.8% in assay [3]. Moreover, the fluorescence slope in assay [4] is -0.262 (inactive). For the same compound, the NADPH fluorescence slope in [5] was 9.8e-06 (inactive). Further, in [6], the slope is 0.00569 (inactive). For the same compound, in [7], the outcome was inactive.
As for `CC(C)OC(=O)c1cc(NC(=O)C2C3CCC(O3)C2C(=O)O)cc(C(=O)OC(C)C)c1` (centres undefined), the cell count in assay [1] was 418. The inhibition was 4.2% (inactive) in assay [1], -49.1% (inactive) in assay [3], 20.3% (inactive) in assay [8] and 13.2% (inactive) in assay [9]. Moreover, the inhibition of aggregation in assay [2] is 7.3% (inactive). In addition, the results for the nuclei count in assay [2] and in assay [3] were 108% and 113%, respectively. For the same compound, the fluorescence slope in [4] was -0.454 (inactive). In addition, the NADPH fluorescence slope in assay [5] was -5.2e-05 (inactive). The slope in assay [6] is 0.00511 (inactive). In [7], the call was inactive.
With `CCc1nnc(NC(=O)CSc2nc(-c3ccc(OC)cc3)ns2)s1`, in assay [1], the cell count stood at 203. Further, the inhibition was -10.4% (inactive) in assay [1], -32.2% (inactive) in assay [3], -36.8% (inactive) in assay [8] and -50.2% (inactive) in assay [9]. The inhibition of aggregation in [2] is -17.4% (inactive). The results for the nuclei count in assay [2] and in assay [3] were 82% and 98.7%, respectively. Also, in assay [4], the fluorescence slope was -0.408 (inactive). In addition, in assay [5], the NADPH fluorescence slope is 3.8e-06 (inactive). In assay [6], the slope is 0.00688 (inactive). Besides, the compound was classed as inactive in assay [7].
